# Results reported in ChEMBL document CHEMBL2429803, “Animal toxicity of hairpin pyrrole-imidazole polyamides varies with the turn unit” (J Med Chem, 2013).
# The source made the active and inactive calls. The calls are words filed in the database; no cut-off is given here.
# Key:
# Mus musculus [1] = assay: Toxicity in C57BL/6J mouse assessed as total WBC count at 1 mg/kg, sc administered once every 3 days for a cycle of six injections measured 2 days post last injection; format: organism-based; design: dose 1 mg/kg, route subcutaneous; settings: in vivo, 48 h
# Procedure, shortened: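 Male C57BL/6J mice, blood taken by retroorbital bleed before dosing; after 1 week recovery, sc injections once every 3 d in 20% DMSO:normal saline, six injections; bled again at end point (2 days after final injection). K2EDTA blood sent for hematology (WBC, RBC, hemoglobin, neutrophils, lymphocytes); n = 5, mean with std.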
# [2] = Metabolic stability in human liver microsomes after 1 hr by LC/MS/MS analysis; format: ADME, Microsome; settings: read-out: Stability
# Procedure, shortened: (§1)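 Compound incubated at 37 °C for 60 min with 1 mg/mL human or mouse liver microsomes in 100 mM KH2PO4, 3 mM MgCl2, pH 7.4, with 2 mM NADPH or without it. Stopped with ice-cold methanol, then precipitate removed. Analyzed by LC/MS/MS as % remaining versus time zero. Duplicates.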
# Mus musculus [3] = assay: Toxicity in NSG immunocompromised mouse model xenografted with human LNCAP cells assessed as weight loss at 1 mg/kg, sc administered once every 3 days for a cycle of six injections; format: organism-based; design: dose 1 mg/kg, route subcutaneous; settings: in vivo, 72 h
# Procedure, shortened: (§2)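 Male NSG mice engrafted in the left flank with 2.5 million LNCaP cells in 1:1 media/matrigel; dosing began at ~200 mm3 tumours (0.5 × L × W2). Compound or vehicle given sc in 20% DMSO/normal saline once every 3 d for six injections, n = 14 per group; weight and general health checked daily, sacrifice 2 days after final injection.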
# Mus musculus [4] = assay: Acute toxicity in C57BL/6J mouse at 1 to 10 mg/kg, sc after 9 days; format: organism-based; design: dose 1-10 mg/kg, route subcutaneous; settings: in vivo, 216 h
# Procedure, shortened: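 Single sc injection in male 8-week-old C57BL/6J mice (1, 3 or 10 mg/kg in 25% DMSO/saline; n = 4 per group), followed for 9 days with daily weighing, then sacrifice. Toxicity was assessed by blinded histopathology of two mice per group and by blinded serum ALT, AST, total bilirubin, BUN and creatinine from retroorbital blood of all mice.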
# Mus musculus [5] = assay: Acute toxicity in C57BL/6J mouse assessed as lesions in stomach at 1 to 10 mg/kg, sc after 9 days; format: organism-based; design: dose 1-10 mg/kg, route subcutaneous; settings: in vivo, 216 h
# Procedure, shortened: (§3)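 Male C57BL/6J mice, 8 weeks old, received a single sc dose (1, 3 or 10 mg/kg in 25% DMSO/saline, n = 4 per group) and were sacrificed after 9 days. Two representative animals per group were fixed in 10% formalin. Cecum, duodenum, heart, ileum, kidney, liver, lung, pancreas, spleen and stomach were examined blind by a veterinary pathologist and lesions graded mild, moderate or severe.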
# LNCaP [6] = assay: Reduction in cellular RPB1 level in human LNCAP cells at 10 uM after 72 hrs by ELISA; format: functional, cell-based
# Procedure, shortened: (§4)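 LNCaP cells treated 72 h at 10 μM. DMSO vehicle and 1 μM doxorubicin for 24 h served as controls. RPB1 measured with an RPB1-specific ELISA and total p53 with a pan-p53 ELISA. Biological triplicates.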
# Mus musculus [7] = assay: Acute toxicity in C57BL/6J mouse assessed as lesions in pancreas at 1 to 10 mg/kg, sc after 9 days; format: organism-based; design: dose 1-10 mg/kg, route subcutaneous; settings: in vivo, 216 h; procedure, shortened: as §3
# [8] = Metabolic stability in mouse liver microsomes after 1 hr by LC/MS/MS analysis; format: ADME, Microsome; settings: read-out: Stability; procedure, shortened: as §1
# [9] = Metabolic stability in human liver microsomes after 1 hr by LC/MS/MS analysis in presence of NADPH; format: ADME, Microsome; settings: read-out: Stability; procedure, shortened: as §1
# LNCaP [10] = assay: Induction in cellular p53 level in human LNCAP cells at 10 uM after 72 hrs by ELISA; format: functional, cell-based; procedure, shortened: as §4
# Mus musculus [11] = assay: Acute toxicity in C57BL/6J mouse assessed as lesions in GI tract at 1 to 10 mg/kg, sc after 9 days; format: organism-based, Gastrointestinal tract; design: dose 1-10 mg/kg, route subcutaneous; settings: in vivo, 216 h; procedure, shortened: as §3
# Mus musculus [12] = assay: Acute toxicity in C57BL/6J mouse assessed as lesions in heart at 1 to 10 mg/kg, sc after 9 days; format: organism-based; design: dose 1-10 mg/kg, route subcutaneous; settings: in vivo, 216 h; procedure, shortened: as §3
# Mus musculus [13] = assay: Toxicity in C57BL/6J mouse assessed as morbidity at 1 mg/kg, sc administered every 3 days for a cycle of 3 injections; format: organism-based; design: dose 1 mg/kg, route subcutaneous; settings: in vivo, 72 h
# Procedure, shortened: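 Male C57BL/6J mice, 3 per group, given 1 mg/kg sc every 3 days. Weight recorded on injection days. Watched for signs of duress. Humane end point was visible duress or weight loss over 15% of starting body weight.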
# Mus musculus [14] = assay: Acute toxicity in C57BL/6J mouse assessed as ALT level at 3 mg/kg, sc after 9 days; format: organism-based; design: dose 3 mg/kg, route subcutaneous; settings: in vivo, 216 h
# Procedure, shortened: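 Male C57BL/6J mice, 8 weeks old, acclimated 3 days, then given a single sc injection of 1, 3 or 10 mg/kg in 25% DMSO/saline (4 per group). Weighed daily for 9 days, then sacrificed. Serum taken by retroorbital bleed and spun at 6000 rpm for 5 min. ALT, AST, total bilirubin, BUN and creatinine measured by an outside lab, blinded.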
# LNCaP [15] = assay: Induction in p21 level in human LNCAP cells after 72 hrs by RT-PCR analysis; format: functional, cell-based
# Procedure, shortened: (§5)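 LNCaP cells, 50 000 per well, adhered 36–48 h, then treated with 1, 3 or 10 μM for 72 h. Total RNA extracted on columns and transcripts quantified by RT-qPCR.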
# Mus musculus [16] = assay: Toxicity in C57BL/6J mouse assessed as weight loss at 1 mg/kg, sc administered every 3 days for a cycle of 3 injections; format: organism-based; design: dose 1 mg/kg, route subcutaneous; settings: in vivo, 72 h
# Procedure, shortened: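 8-week-old male C57BL/6J mice, acclimated 3 days, groups of three, dosed sc in 25% DMSO/saline vehicle once every 3 days, sacrificed 2 days after the last injection. Body weight recorded on injection days and at end point; humane end point set at visible duress or >15% loss of original body weight.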
# LNCaP [17] = assay: Cytotoxicity against human LNCAP cells after 72 hrs by WST-1 assay; format: functional, cell-based
# Procedure, shortened: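 LNCaP cells seeded at 5000–7500 per well and left to adhere 36–48 h. Compound added in fresh medium for 72 h. Metabolic activity read by WST-1 and IC50 derived from the dose–response. Biological triplicates.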
# Mus musculus [18] = assay: Toxicity in NSG immunocompromised mouse model xenografted with human LNCAP cells assessed as distress at 1 mg/kg, sc administered once every 3 days for a cycle of six injections; format: organism-based; design: dose 1 mg/kg, route subcutaneous; settings: in vivo, 72 h; procedure, shortened: as §2
# LNCaP [19] = assay: Induction in IGFBP3 level in human LNCAP cells after 72 hrs by RT-PCR analysis; format: functional, cell-based; procedure, shortened: as §5
# LNCaP [20] = assay: Induction in GADD45A level in human LNCAP cells after 72 hrs by RT-PCR analysis; format: functional, cell-based; procedure, shortened: as §5
# LNCaP [21] = assay: Antitumor activity against human LNCAP cells xenografted in NSG immunocompromised mouse model assessed as tumor growth inhibition at 1 mg/kg, sc administered once every 3 days for a cycle of six injections measured 2 days post last injection relative to control; format: functional; settings: route subcutaneous
# Procedure, shortened: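 Male NSG mice engrafted in the left flank with 2.5 million LNCaP cells in 1:1 media/matrigel. Treatment began at ~200 mm3 (0.5 × L × W2): 1 mg/kg sc in 20% DMSO/normal saline, or vehicle alone, every 3 days for six injections, 14 mice per group. Sacrificed 2 days after the last dose. Tumor weights compared with vehicle (T/C).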
# Mus musculus [22] = assay: Acute toxicity in C57BL/6J mouse assessed as lesions in lungs at 1 to 10 mg/kg, sc after 9 days; format: organism-based; design: dose 1-10 mg/kg, route subcutaneous; settings: in vivo, 216 h; procedure, shortened: as §3
# [23] = Metabolic stability in mouse liver microsomes after 1 hr by LC/MS/MS analysis in presence of NADPH; format: ADME, Microsome; settings: read-out: Stability; procedure, shortened: as §1
# Mus musculus [24] = assay: Toxicity in C57BL/6J mouse assessed as total RBC count at 1 mg/kg, sc administered once every 3 days for a cycle of six injections measured 2 days post last injection; format: organism-based; design: dose 1 mg/kg, route subcutaneous; settings: in vivo, 48 h
# Procedure, shortened: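 Five male C57BL/6J mice bled retroorbitally into K2EDTA tubes at baseline. After 1 week of recovery they were given 1 mg/kg sc in 20% DMSO/saline every 3 days for six injections, then bled again at the end point. Hematology (WBC, RBC, hemoglobin, neutrophils, lymphocytes) measured externally. Mean of five animals, ± std.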
# LNCaP [25] = assay: Genotoxicity in human LNCAP cells assessed as DNA strand breaks at 10 uM after 48 hrs by comet assay; format: toxicity, cell-based
# Procedure, shortened: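 LNCaP cells, 100 000 per well, adhered 36–48 h, then treated 48 h at 10 μM (5 μM doxorubicin for 4 h as control). Alkaline comet assay imaged at 10× by confocal microscopy. More than 100 comets scored per condition. Damage reported as % DNA in tail.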
# [26] = Drug uptake in nucleus of C57BL/6J mouse liver at 3 mg/kg, sc after 24 hrs by confocal microscopic analysis; format: ADME, organism-based; design: dose 3 mg/kg, route subcutaneous; settings: in vivo
# Procedure, shortened: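 Male C57BL/6J mice, 2 per group, injected with 50 nmol (~3 mg/kg) of fluorescein-conjugated polyamide and sacrificed 24 h later. Liver fixed in 10% formalin for 48 h, cryoprotected in 15% then 30% sucrose, and frozen. Nuclear fluorescence assessed by confocal microscopy in 10 μm sections.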
# [27] = Drug uptake in human LNCAP cell nucleus at 2 uM after 24 hrs by confocal microscopic analysis; format: ADME, cell-based
# Procedure, shortened: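 LNCaP cells incubated 24 h with 2 μM of the fluorescein-conjugated polyamide. Nuclear localization imaged by confocal microscopy.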
structure (smiles),measurement,setting,value
CC(=O)N[C@H](CCNC(=O)c1cc(NC(=O)c2cc(NC(=O)c3cc(NC(=O)c4nccn4C)cn3C)cn2C)cn1C)C(=O)Nc1cn(C)c(C(=O)Nc2cc(C(=O)Nc3cc(C(=O)Nc4cc(C(=O)NCCCN(C)CCCNC(=O)c5cccc(C(=O)O)c5)n(C)c4)n(C)c3)n(C)c2)n1,Activity,Mus musculus [1],Non-toxic
same,remaining at 1 h,[2],> 90%
same,Activity,Mus musculus [3],Non-toxic
same,Activity,Mus musculus [4],Non-toxic
same,Activity,Mus musculus [5],Non-toxic
same,Activity,LNCaP [6],Active
same,Activity,Mus musculus [7],Non-toxic
same,remaining at 1 h,[8],> 90%
same,remaining at 1 h,[9],> 90%
same,Activity,LNCaP [10],Active
same,Activity,Mus musculus [11],Non-toxic
same,Activity,Mus musculus [12],Non-toxic
same,Activity,Mus musculus [13],Non-toxic
same,Activity,Mus musculus [14],29 U/L
same,Activity,LNCaP [15],Dose-dependent effect
same,Activity,Mus musculus [16],Non-toxic
same,Activity,LNCaP [17],Dose-dependent effect
same,IC50,LNCaP [17],2100 nM
same,Activity,Mus musculus [18],Non-toxic
same,Activity,LNCaP [19],Dose-dependent effect
same,Activity,LNCaP [20],Dose-dependent effect
same,T/C,LNCaP [21],52.4%
same,Activity,Mus musculus [22],Non-toxic
same,remaining at 1 h,[23],> 90%
same,Activity,Mus musculus [24],Non-toxic
same,Activity,LNCaP [25],Non-toxic
CC(=O)N[C@H](CCNC(=O)c1cc(NC(=O)c2cc(NC(=O)c3cc(NC(=O)c4nccn4C)cn3C)cn2C)cn1C)C(=O)Nc1cn(C)c(C(=O)Nc2cc(C(=O)Nc3cc(C(=O)Nc4cc(C(=O)NCCCN(C)CCCNC(=S)Nc5ccc(-c6c7ccc(=O)cc-7oc7cc(O)ccc67)c(C(=O)O)c5)n(C)c4)n(C)c3)n(C)c2)n1,Drug uptake,[26],Active
same,Drug uptake,[27],Active
CN(CCCNC(=O)c1cc(NC(=O)c2cc(NC(=O)c3cc(NC(=O)c4nc(NC(=O)[C@H](N)CCNC(=O)c5cc(NC(=O)c6cc(NC(=O)c7cc(NC(=O)c8nccn8C)cn7C)cn6C)cn5C)cn4C)cn3C)cn2C)cn1C)CCCNC(=S)Nc1ccc(-c2c3ccc(=O)cc-3oc3cc(O)ccc23)c(C(=O)O)c1,Drug uptake,[27],Active
